# Assays:
# [1] = system: Trypanosoma cruzi; assay: Anti-parasitic activity against Trypanosoma cruzi Tulahuen CL2 infected in human MRC5 cells after 7 days by chlorophenol red […]-D-galactopyranoside dye based assay; type: functional, cell-based
# Outline: (§1)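 IC50 for growth inhibition of L. infantum, T. cruzi and T. brucei parasites, or for cytotoxicity toward human lung fibroblasts (MRC-5). Values are means of two or more independent experiments.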
# [2] = Cytotoxicity against human MRC5 SV2 cells after 72 hrs by resazurin dye based fluorescence assay; type: cell-based; outline: as §1
# [3] = system: Mycobacterium tuberculosis; assay: Anti-tubercular activity against Mycobacterium tuberculosis H37Rv ATCC 27294 after 7 days under aerobic condition by microplate alamar blue assay; type: functional
# Outline: (§2)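 M. tuberculosis H37Rv MIC measured in two assays: aerobic growth by MABA and hypoxic exposure by LORA. Each value is the mean of ≥2 independent determinations.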
# [4] = system: Trypanosoma brucei brucei; assay: Anti-parasitic activity against Trypanosoma brucei brucei Squib-427 after 72 hrs by resazurin dye based fluorescence assay; type: functional; outline: as §1
# [5] = system: Vero; assay: Cytotoxicity against African green monkey Vero cells after 72 hrs by MTS/PMS assay; type: cell-based; conditions: Chlorocebus sabaeus
# Outline: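 VERO mammalian cells exposed for 72 h. Cytotoxicity IC50 comes from a single test.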
# [6] = system: Leishmania infantum; assay: Anti-parasitic activity against Leishmania infantum MHOM/MA(BE)/67 amastigotes infected in mouse primary peritoneal macrophages after 5 days by giemsa staining based microscopic method; type: functional; outline: as §1
# [7] = system: Mycobacterium tuberculosis; assay: Anti-tubercular activity against Mycobacterium tuberculosis H37Rv ATCC 27294 after 10 days under hypoxic condition by low-oxygen recovery assay; type: functional; outline: as §2
# [8] = Solubility in water at pH 7 after 15 mins by HPLC method; type: physicochemical; conditions: water, pH 7
# Outline: (§3)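 Solubility measured at 20 °C by HPLC, in water (pH 7) or 0.1 M HCl (pH 1).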
# [9] = Solubility in HCl at pH 1 after 15 mins by HPLC method; type: physicochemical; outline: as §3
# [10] = Trypanosoma cruzi, Tulahuen CL2, MRC5, 168 h
# [11] = Mycobacterium tuberculosis, H37Rv ATCC 27294, 168 h, read-out: MIC
# [12] = Trypanosoma brucei, Squib-427, 72 h
# [13] = Leishmania infantum, MHOM/MA(BE)/67, 120 h
# [14] = Mycobacterium tuberculosis, H37Rv ATCC 27294, 240 h, read-out: MIC
Structure (SMILES),"IC50 [1, 10]","IC50 ([2]; Homo sapiens, MRC-5 SV2, 72 h)","MIC [3, 11]","IC50 [4, 12]",IC50 [5],"IC50 [6, 13]","MIC [7, 14]",solubility at 0.25 h [8],solubility at 0.25 h [9],IC50 [1],MIC [3],MIC [7],IC50 [4],IC50 ([2]; mrc5 sv2),IC50 [6]
CC1(COc2ccc(OC(F)(F)F)cc2)Cn2nc(Br)nc2S1 (stereo not given),6.2 µM,42 µM,24 µM,34 µM,89 µM,> 64 µM,> 128 µM,,,,,,,,
CC1(COc2ccc(Oc3ccccc3)cc2)Cn2cc([N+](=O)[O-])nc2S1 (stereo not given),0.14 µM,> 64 µM,0.76 µM,> 64 µM,> 128 µM,> 64 µM,5.3 µM,,,,,,,,
CC1(COc2ccc(OC(F)(F)F)cc2)Cn2nc([N+](=O)[O-])nc2[S+]1[O-] (stereo not given),1.2 µM,0.74 µM,9.3 µM,3 µM,98 µM,0.9 µM,90 µM,,,,,,,,
O=[N+]([O-])c1cn2c(n1)OC(COc1ccc(Oc3ccccc3)cc1)C2 (stereo not given),3.1 µM,19 µM,0.96 µM,> 64 µM,> 128 µM,3.4 µM,> 128 µM,,,,,,,,
CC1(COc2ccc(Oc3ccccc3)cc2)Cn2cc([N+](=O)[O-])nc2S1(=O)=O (stereo not given),0.46 µM,45 µM,> 128 µM,3.8 µM,> 128 µM,55 µM,> 128 µM,,,,,,,,
CC1(COCc2ccc(OC(F)(F)F)cc2)Cn2c([N+](=O)[O-])cnc2S1 (stereo not given),7.3 µM,47 µM,55 µM,22 µM,45 µM,> 64 µM,59 µM,,,,,,,,
CC1(COCc2ccc(OC(F)(F)F)cc2)Cn2cc([N+](=O)[O-])nc2S1 (stereo not given),0.67 µM,> 64 µM,0.24 µM,56 µM,,57 µM,7.9 µM,2.4 µg/mL,,,,,,,
O=[N+]([O-])c1cn2c(n1)SC(COc1ccc(OC(F)(F)F)cc1)C2 (stereo not given),0.85 µM,> 64 µM,4.5 µM,> 64 µM,> 128 µM,> 64 µM,8.2 µM,,,,,,,,
CC1(COc2ccc(N3CCC(Oc4ccc(OC(F)(F)F)cc4)CC3)cc2)Cn2cc([N+](=O)[O-])nc2S1 (stereo not given),0.055 µM,> 64 µM,0.073 µM,59 µM,> 128 µM,53 µM,71 µM,0.18 µg/mL,13 µg/mL,,,,,,
CC1(COc2ccc(-c3ccc(C(F)(F)F)cc3)cc2)Cn2cc([N+](=O)[O-])nc2S1 (stereo not given),0.035 µM,> 64 µM,0.12 µM,52 µM,> 128 µM,> 64 µM,46 µM,,,,,,,,
CC1(COCc2ccc(OC(F)(F)F)cc2)Cn2cc([N+](=O)[O-])nc2S1(=O)=O (stereo not given),0.97 µM,> 64 µM,> 128 µM,> 64 µM,,> 64 µM,21 µM,,,,,,,,
CC1(COc2ccc(OC(F)(F)F)cc2)Cn2cc([N+](=O)[O-])nc2S1(=O)=O (stereo not given),1.8 µM,> 64 µM,14 µM,> 64 µM,> 128 µM,> 64 µM,15 µM,,,,,,,,
CC1(COCc2ccc(OC(F)(F)F)cc2)Cn2cc([N+](=O)[O-])nc2[S+]1[O-] (stereo in doubt; 18),1.6 µM,> 64 µM,,> 64 µM,,> 64 µM,> 128 µM,,,,,,,,
CC1(COCc2ccc(OC(F)(F)F)cc2)Cn2cc([N+](=O)[O-])nc2[S+]1[O-] (stereo in doubt; 19),,,> 128 µM,,,,,,,3 µM,,,,,
CC1(COc2ccc(OC(F)(F)F)cc2)Cn2cc([N+](=O)[O-])nc2[S+]1[O-] (stereo in doubt; 37),2.3 µM,> 64 µM,,> 64 µM,> 128 µM,> 64 µM,,,,,>128 µM,>128 µM,,,
CC1(COc2ccc(OC(F)(F)F)cc2)Cn2cc([N+](=O)[O-])nc2[S+]1[O-] (stereo in doubt; 38),,,,,,,,,,1.7 µM,26 µM,58 µM,41 µM,,
CC1(COc2ccc(Oc3ccccc3)cc2)Cn2cc([N+](=O)[O-])nc2[S+]1[O-] (stereo in doubt; 39),,53 µM,,,> 128 µM,55 µM,,,,0.19 µM,,>128 µM,0.36 µM,,
CC1(COc2ccc(Oc3ccccc3)cc2)Cn2cc([N+](=O)[O-])nc2[S+]1[O-] (stereo in doubt; 40),,,> 128 µM,,,,,,,0.75 µM,,25 µM,0.98 µM,51 µM,42 µM

# Reference: ChEMBL document CHEMBL4028840, “6-Nitro-2,3-dihydroimidazo[2,1-b][1,3]thiazoles: Facile synthesis and comparative appraisal against tuberculosis and neglected tropical diseases” (Bioorg Med Chem Lett, 2017)
